For 2 molecules, IC50, Activity and inhibition results are on record in ChEMBL document CHEMBL2163221, “Discovery of a potential anti-ischemic stroke agent: 3-pentylbenzo[c]thiophen-1(3H)-one” (J Med Chem, 2012).

Experiment [1] deals with Platelet. Description: Inhibition of adenosine diphosphate-induced platelet aggregation in rabbit platelet rich plasma by Born's turbidimetric method. Type of experiment: functional. Particulars: Oryctolagus cuniculus. Put shortly: (§1)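 Rabbit carotid blood in 3.8% sodium citrate (9:1); PRP by 500g spin for 10 min, PPP by a further 3000g spin for 10 min. PRP was preincubated in duplicate for 5 min at 37 °C with vehicle or agent (0.1, 0.2, 0.4, 0.8, 1.6 mM). Aggregation was triggered by ADP (10 μM final) or AA (1 mM), and maximal light transmission was read within 5 min, within 3 h of collection. Inhibition % = 100 × (1 − treated/control); IC50 was calculated.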

Experiment [2] deals with Rattus norvegicus. The experiment can be described thus: Antioxidant activity in Sprague-Dawley rat middle cerebral artery occlusion model assessed as increase in glutathione level in brain at 3 mg/kg, ig for 7 consecutive days. Type of experiment: functional. The following applies: route intragastric. Put shortly: (§2)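 Rats pretreated orally in saline for 7 days underwent 2 h MCAO with reperfusion. At 24 h brains were removed, rinsed in cold 0.9% saline, blotted and stored at −70 °C. After protein quantification, GSH, SOD activity and MDA were measured with commercial kits; n = 12/group.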

Experiment [3] concerns Plasma. The experiment can be described thus: Anticoagulant activity in rabbit plasma assessed as length of activated partial thromboplastin time. Type of experiment: functional, cell-free. Particulars: Oryctolagus cuniculus.
Experiment [4] concerns Rattus norvegicus. Description: Anticerebral ischemic activity in Sprague-Dawley rat middle cerebral artery occlusion model assessed as reduction in infarct size in brain at 3 mg/kg, ig for 7 consecutive days by TTC assay. Further details: scale not given: the % may be the effect or the level left. The following applies: route intragastric. Type of experiment: functional. Put shortly: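 SD rats, chloral hydrate 350 mg/kg ip anaesthesia; right MCA occluded 2 h by silicone-tipped 4-0 nylon filament via ECA into ICA (>80% CBF drop by laser Doppler, 37 ± 0.5 °C), then reperfusion. Dosed in normal saline orally daily 7 days before ischemia. At 24 h, 2-mm coronal slices stained 2% TTC 30 min 37 °C; infarct area as % of whole brain; n = 6.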

The test system of experiment [5] is Rattus norvegicus. Description: Antioxidant activity in Sprague-Dawley rat middle cerebral artery occlusion model assessed as increase in superoxide dismutase activity at 3 mg/kg, ig for 7 consecutive days. Type of experiment: functional. Particulars: route intragastric. Put shortly: as §2
In experiment [6] the test system is Rattus norvegicus. Description: Antithrombotic activity in Sprague-Dawley rat arteriovenous shunt model assessed as reduction of thrombus dry weight at 3 mg/kg, po qd for 5 consecutive days. Type of experiment: functional. Also noted: scale not given: the % may be the effect or the level left. The method in brief: (§3)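 Male SD rats were dosed by gavage in saline daily for 5 days (n = 12/group). An A-V shunt linked the right carotid artery to the left jugular vein: a saline-filled 14 cm polyethylene tube holding 6 cm of four braided silk threads. After 15 min of flow, the threads were weighed wet, then dried 6 h at room temperature and reweighed, less the pre-experiment thread weight.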

In experiment [7] the test system is Platelet. The experiment can be described thus: Inhibition of adenosine diphosphate-induced platelet aggregation in rabbit platelet rich plasma at 0.1 mM by Born's turbidimetric method. Type of experiment: functional. Particulars: Oryctolagus cuniculus. Put shortly: as §1
The test system of experiment [8] is Rattus norvegicus. Description: Anticerebral ischemic activity in Sprague-Dawley rat middle cerebral artery occlusion model assessed as reduction of water content in brain at 3 mg/kg, ig for 7 consecutive days. Type of experiment: functional, organism-based. Also noted: dose 3 mg/kg. The method in brief:
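Rats given oral saline-vehicle pretreatment for 7 days underwent 2 h suture MCAO plus reperfusion. At 24 h the animals were decapitated and brains weighed wet, then dried at 105 °C for 24 h. Water % = (wet − dry)/wet × 100; n = 6/group.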

The test system of experiment [9] is PC-12. Description: Antioxidant activity in rat PC12 cells assessed as inhibition of hydrogen peroxide induced cytotoxicity at 10 uM treated for 2 hrs prior to H2O2 challenge measured after 1 hr by MTT assay (reference value: 52.45%). Type of experiment: functional. Also noted: scale not given: the % may be the effect or the level left.
Experiment [10] has as its system PC-12. Description: Antioxidant activity in rat PC12 cells assessed as inhibition of hydroxyl radical-induced cytotoxicity at 10 uM treated for 2 hrs prior to H2O2/Fe+ challenge measured after 1 hr by MTT assay (reference value: 61.95%). Also noted: scale not given: the % may be the effect or the level left. Type of experiment: functional. (Tetrazolium dyes change colour on reduction, which living cells bring about.)

Experiment [11] deals with Rattus norvegicus. Description: Anticerebral ischemic activity in Sprague-Dawley rat middle cerebral artery occlusion model assessed as reduction in neurological deficit score at 3 mg/kg, ig for 7 consecutive days by Longa's method. Type of experiment: functional. Also noted: scale not given: the % may be the effect or the level left. The following applies: route intragastric. Put shortly: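 SD rats were dosed orally in normal saline for 7 days before ischemia (n = 12/group). They were anesthetized ip with 350 mg/kg chloral hydrate and given MCAO with a silicone-tipped 4-0 nylon suture for 2 h, then reperfusion. Occlusion was confirmed as >80% CBF drop by laser Doppler, with core temperature held at 37 °C. Deficits were scored blinded by modified Longa's method 24 h after reperfusion.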

Experiment [12] deals with Rattus norvegicus. The experiment can be described thus: Antioxidant activity in Sprague-Dawley rat middle cerebral artery occlusion model assessed as decrease in malondialdehyde level in brain at 3 mg/kg, ig for 7 consecutive days. Type of experiment: functional. Also noted: scale not given: the % may be the effect or the level left. Particulars: route intragastric. Put shortly:
as §2

Experiment [13] relates to Rattus norvegicus. Description: Antithrombotic activity in Sprague-Dawley rat arteriovenous shunt model assessed as reduction of thrombus wet weight at 3 mg/kg, po qd for 5 consecutive days. Type of experiment: functional. Also noted: scale not given: the % may be the effect or the level left. The method in brief:
as §3

The subject of experiment [14] is Platelet. Description: Inhibition of arachidonic acid-induced platelet aggregation in rabbit platelet rich plasma at 0.1 mM by Born's turbidimetric method. Type of experiment: functional. The following applies: Oryctolagus cuniculus. The method in brief:
as §1

The test system of experiment [15] is Platelet. The experiment can be described thus: Inhibition of arachidonic acid-induced platelet aggregation in rabbit platelet rich plasma by Born's turbidimetric method. Type of experiment: functional. Particulars: Oryctolagus cuniculus. The method in brief: as §1

Structures are written as SMILES. Calls of active or inactive are those of the source. The rule behind the calls is not given here. Bounds are passed on as bounds.

In general, IC50 refers to the concentration that gives 50% inhibition. A word on the inhibition: it is how much of the control response was suppressed. As to `CC1=NN(c2ccccc2)C(=O)C1` [EDARAVONE], the IC50 in experiment [1] came out at 850 µM; in experiment [15], 250 µM. The Activity in experiment [2] turned out to be 58.33%; in [4], 37.31%; in experiment [5], 34.2%; in experiment [6], 30.08%; in [9], 78.05%; in experiment [10], 83.3%. Further, the Activity is recorded as 34.46% in [11], 28.52% in experiment [12] and 36.14% in experiment [13]. Also, the result in experiment [3] was inactive. The inhibition at 100 µM in [7] was 11.5%; in experiment [14], 36.1%. Further, in experiment [8], the result was Active.

In the case of `CCCCCCCC1SC(=O)c2ccccc21` (racemic), the IC50 in [1] is 720 µM; in [15], more than 1000 µM.
